RGS4 block: human RGS4 inhibition; AID 463165; HEK293 M3R/RGS4 inducible, Fluo-4 calcium flux; stronger effect = higher value; triggered by carbachol at its EC20; P49798; B-score at 10 µM; 0.45% of 310,000 active;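 active means B-score, a plate-corrected calcium signal, over three deviations above library mean, with baseline fluorescence within five deviations of library mean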;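 further: RGS4 expression induced by doxycycline in cells with stable M3 receptor; B-score is computed from the integrated fluorescence ratio over baseline after carbachol; higher B-score means a larger calcium signal and so more RGS4 inhibition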
RGS4 pot: potentiators or activators of RGS4. 0.92% of 310,000 active. B-score at 10 µM. HEK293 M3R/inducible RGS4, carbachol calcium flux Fluo4; stronger effect = lower value;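 active means B-score of the integrated calcium signal more than 4 SD below the library mean, with starting fluorescence not abnormally high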;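 further: negative B-score means reduced calcium response which marks RGS4 activation or potentiation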
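Detection: kinetic calcium fluorescence imaging with Fluo4-AM dye, 2 µM / Material: HEK293 cells with stable M3R and inducible RGS4 / Schedule: recording 10 s baseline at 1 Hz, 100 s post-agonist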
MrgX1 antag: human MrgX1 receptor antagonism, primary screen; Q96LB2; MRGX1-HEK293 calcium flux, Fluo-4, BAM8-22 antagonism; stronger effect = lower value; B-score at 10 µM; 1.3% of 310,000 active; AID 588676;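 active means calcium-response B-score plate-corrected more than 3 library SD below zero, starting fluorescence within 5 deviations, no agonist response on first addition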;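 further: peak minus trough fluorescence over baseline after final BAM8-22 challenge near maximal dose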
Target sequence (Q96LB2 whole entry, looked up): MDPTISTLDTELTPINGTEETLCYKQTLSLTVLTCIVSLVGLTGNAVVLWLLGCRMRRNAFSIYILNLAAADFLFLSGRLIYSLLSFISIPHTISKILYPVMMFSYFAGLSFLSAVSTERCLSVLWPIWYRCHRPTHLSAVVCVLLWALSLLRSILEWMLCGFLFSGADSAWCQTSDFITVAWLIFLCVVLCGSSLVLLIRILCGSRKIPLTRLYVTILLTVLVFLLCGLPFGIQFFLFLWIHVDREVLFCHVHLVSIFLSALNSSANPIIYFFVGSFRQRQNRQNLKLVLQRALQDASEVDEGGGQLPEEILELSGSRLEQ
MrgX1 agonist: agonists of human MrgX1 receptor. 0.44% of 310,000 active. Q96LB2. MrgX1-HEK293 cells, Fluo-4 calcium fluorescence, agonist mode; stronger effect = higher value. B-score at 10 µM;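 active means calcium response B-score plate-corrected fluorescence ratio at least 3 library SD, with starting fluorescence B-score inside 5 SD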
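Test system: Stable human MrgX1 HEK293 cell line | Schedule: Overnight plating before 1 h dye loading | Read-out basis: Baseline-normalised fluorescence change ratio, B-scored | Detection: Kinetic calcium dye fluorescence, Fluo-4 NW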
MrgX1 allo act: human MrgX1 positive allosteric modulation, primary screen; 0.63% of 310,000 active; B-score at 10 µM; Q96LB2; MrgX1-HEK293, Fluo-4 calcium flux, FDSS; stronger effect = higher value;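 active means plate-corrected calcium response at least 3 library SD above typical, normal starting fluorescence, not activating the receptor alone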;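 further: compound read alongside a low EC10 to EC30 dose of BAM8-22 agonist; peak minus trough fluorescence over baseline measured at the second addition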
MrgX1 PAM conf: human MrgX1 positive allosteric modulation, re-confirmation; shares compounds with MrgX1 allo act; MrgX1-HEK293, Fluo-4 calcium fluorescence, FDSS; activation (ratio percentage), % at 10 µM; 13% of 1,200 active; AID 602413;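 active means ratio at least 3 SD above the weak peptide control, stable starting fluorescence, no direct agonism earlier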;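 further: compound followed by low BAM8-22 agonist challenge near EC20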
HEK293 Ca flux: MrgX1 antagonist counter-screen hit in parental HEK293 cells; shares compounds with MrgX1 antag; Fluo-4 calcium fluorescence, FDSS; fluorescence ratio F(max-min)/F0 at 10 µM; 2% of 4,000 active;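 active means duplicate-averaged calcium fluorescence ratio at least three times the standard deviation of buffer wells, a nonspecific response in parental cells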
HEK293 Ca counter: MrgX1 allosteric activator counter-screen hit in parental HEK293 cells. shares compounds with MrgX1 antag. parental HEK293 calcium flux, Fluo-4 fluorescence ratio; stronger effect = higher value. fluorescence ratio F(max-min)/F0 at 10 µM. 0.4% of 4,000 active. AID 624114;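 active means calcium fluorescence ratio, averaged over duplicates, at least 3 SD of the buffer-well ratio, meaning a nonspecific response in receptor-free cells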;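 further: untransfected parental HEK293 lacking MrgX1 used as counterscreen for MrgX1 allosteric activators; fluorescence change taken during the second addition on a kinetic imager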
HEK293 Ca cntr2: counter-screen for MrgX1 activators: effect in parental HEK293 cells | shares compounds with MrgX1 antag | Fluo-4 calcium fluorescence (FDSS); stronger effect = higher value | fluorescence ratio F(max-min)/F0 at 10 µM | 8.7% of 4,000 active | AID 624115;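 active means calcium fluorescence ratio at least three times the spread of buffer wells, meaning a non-specific response in parental cells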
* hit, by the source's call; i = inactive; / = not tested or not shown. Hits are enriched below; roughly 3.5% of the tested compounds scored in any of these assays.

SMILES	RGS4 block	RGS4 pot	MrgX1 antag	MrgX1 agonist	MrgX1 allo act	MrgX1 PAM conf	HEK293 Ca flux	HEK293 Ca counter	HEK293 Ca cntr2
S=C1NC2(CCCCC2)Nc2ccccc21	i	i	i	i	i	/	/	/	/
Cc1ccc(NC(=O)Cn2cc3c(n2)CCC(C)C3)cc1 (stereo unspecified)	i	i	i	i	i	/	/	/	/
Cc1nnn(C23C[C@@H]4C[C@@H](CC(C(=O)N5CCN(c6ccccc6)CC5)(C4)C2)C3)n1	i	i	i	i	i	/	/	/	/
C=C(C)COc1ccc2c(C)c(CCC(=O)N3C[C@H]4C[C@@H](C3)c3cccc(=O)n3C4)c(=O)oc2c1	i	i	i	i	28*	i	i	i	i
CCC(CC)c1nn2c(N)c(/C=C3\C=Nc4ccccc43)c(=O)nc2s1	i	i	i	i	i	/	/	/	/
Cc1ccc2oc(C(=O)Nc3nonc3C)c(C)c2c1	i	i	i	i	i	/	/	/	/
Cc1nnc(N2CCC(C(=O)N3CCCCC3)CC2)c2nn(-c3ccc(Cl)cc3)c(C)c12	i	i	i	i	i	/	/	/	/
COc1cc(SC)ccc1C(=O)OCC(=O)N1CCCC1	i	i	i	i	11*	i	i	i	i
Cc1ccc(Nc2cc(C)c3ccc(O)cc3n2)cc1C	i	i	i	i	10*	i	i	i	i
CC1(C)CC(=O)C2=C(C1)Nc1ccccc1S2	i	i	i	i	i	/	/	/	/
Cc1nc(Oc2ccccc2)c2oc3ccccc3c2n1	i	i	i	i	34*	25%*	i	i	i
CCC(Sc1nc2ccccc2c(=O)n1CCN1CCOCC1)C(=O)NCc1cccnc1 (stereo unspecified)	i	i	i	i	6.6*	i	i	i	47*
Cc1ccc(C)c(OCCSc2nnc(-c3cccnc3)n2N)c1	i	i	i	i	i	/	/	/	/
Cc1cc(-c2ccco2)n2c(nc3ccccc32)c1C#N	i	i	i	i	i	/	/	/	/
Cc1ccc(/C=C2\SC(=S)N(CCC(=O)N3CCOCC3)C2=O)cc1	i	i	i	i	i	/	/	/	/
Cc1nn(C)c(Nc2ccc(Br)cc2)c1Br	i	i	i	i	8.2*	i	i	i	i
O=C1N/C(=C/c2cccn2-c2ccccc2)C(=O)N1Cc1ccc(F)cc1	i	i	i	i	i	/	/	/	/
COCC(C)NC(=O)c1ccc(CN2CCc3ccccc3C2)cc1 (stereo unspecified)	i	i	i	i	i	/	/	/	/
CC1CN(CCn2cnc3c(N)ncnc32)CC(C)O1 (stereo unspecified)	i	i	i	i	i	/	/	/	/
CCN(C(=O)c1c(N)cnn1C)c1ccccc1	i	i	i	i	10*	i	i	i	i
CN(C)Cc1nc2c(c(=O)[nH]1)C1(CCCCC1)Cc1ccccc1-2	i	i	i	i	i	/	/	/	/
Nc1nc(Nc2ccccc2Br)nc(C(F)(F)F)n1	i	i	i	i	9.1*	i	i	i	i
Cc1ccc(-c2cc(-c3n[nH]c(=S)n3C)c3ccccc3n2)cc1	i	i	i	i	11*	i	i	i	i
NS(=O)(=O)c1ccc(CCNC(=O)NC23CC4CC(CC(C4)C2)C3)cc1	i	i	i	i	i	/	/	/	/
O=C1NC(Cc2ccccc2)C(=O)Nc2ccc(Br)cc21 (stereo unspecified)	i	i	i	i	9.1*	i	i	i	i
CC1CCCN(CCCN2C(=O)C3C(C(=O)Nc4ccc(Cl)cc4)C4C=CC3(O4)C2C(=O)NC2CCCCC2)C1 (stereo unspecified)	i	i	i	i	i	/	/	/	/
Cc1nn(C(=O)c2c(-c3ccccc3)noc2C)c(C)c1N=Nc1cc(C(F)(F)F)cc(C(F)(F)F)c1	i	i	i	i	i	/	/	/	/

Bioassay records from PubChem BioAssay.
